For assay [1], the target named is T1, Angiotensin II receptor (AT-1) type-1 (Rattus norvegicus, UniProt P29089+P25095).
T1 sequence (P29089 whole entry): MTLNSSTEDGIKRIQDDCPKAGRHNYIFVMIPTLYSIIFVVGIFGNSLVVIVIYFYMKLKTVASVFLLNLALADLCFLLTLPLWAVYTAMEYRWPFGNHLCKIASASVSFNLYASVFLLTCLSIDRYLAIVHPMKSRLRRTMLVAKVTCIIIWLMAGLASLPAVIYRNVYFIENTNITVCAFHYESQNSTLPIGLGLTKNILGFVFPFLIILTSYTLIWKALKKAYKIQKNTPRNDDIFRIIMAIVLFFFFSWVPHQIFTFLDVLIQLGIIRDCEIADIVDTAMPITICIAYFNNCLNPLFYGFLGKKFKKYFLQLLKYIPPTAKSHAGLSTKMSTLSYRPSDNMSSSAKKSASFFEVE
T1 sequence (P25095 whole entry): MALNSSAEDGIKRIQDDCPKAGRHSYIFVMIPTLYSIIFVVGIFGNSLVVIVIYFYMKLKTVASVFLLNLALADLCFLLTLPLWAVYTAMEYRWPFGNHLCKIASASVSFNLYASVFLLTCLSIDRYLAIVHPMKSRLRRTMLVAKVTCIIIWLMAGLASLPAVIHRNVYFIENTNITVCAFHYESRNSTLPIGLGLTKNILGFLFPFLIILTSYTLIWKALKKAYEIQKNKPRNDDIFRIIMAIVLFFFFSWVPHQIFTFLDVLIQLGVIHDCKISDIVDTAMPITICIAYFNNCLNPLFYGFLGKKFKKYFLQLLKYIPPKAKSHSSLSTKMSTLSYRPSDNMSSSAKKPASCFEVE
Description: Inhibitory concentration against binding of [125I]angiotensin II to rat liver expressing Angiotensin II receptor. The method in brief:
(§1)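 Rat liver membranes homogenized in 10 mM HEPES pH 7.4 with protease inhibitors, captopril and PMSF. Nonspecific binding defined with 1.0 µM saralasin. No BSA. IC50 by nonlinear fit to mass-action equation from at least five or six concentrations.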

Assay [2] concerns Rattus norvegicus. Description: Tested in vivo for effective dose (iv) that produces inhibition of pressor response to Angiotensin II in conscious normotensive rats. Format: functional.
Assay [3] concerns Rattus norvegicus. As to the kind of experiment: Effect on mean arterial pressure after oral dosing at 10 mg/kg to renal hypertensive rats. In kind it is functional, Artery. The method in brief: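 Male Sprague-Dawley rats, bilateral renal artery clipping at 5 weeks, used 10-12 weeks later; aortic cannula to neck, 48 h recovery; rats with mean BP <150 mmHg excluded. Compound suspended in 0.5% methocel in water, oral gavage 10 mg/kg in 2 mL/kg to conscious rats (n = 5-6). BP and heart rate recorded continuously, averaged over 30-min intervals.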

Assay [4] addresses T1, Angiotensin II receptor (AT-1) type-1. As to the kind of experiment: Tested for inhibitory concentration against AT1 receptor binding affinity in rat liver. In outline:
as §1

This note sets out measurements from ChEMBL document CHEMBL1127049, “Nonpeptide angiotensin II receptor antagonists. 2. Design, synthesis, and structure-activity relationships of 2-alkyl-4-(1H-pyrrol-1-yl)-1H-imidazole derivatives: profile of 2-propyl-1-[[2'-(1H-tetrazol-5-yl)-[1,1' -biphenyl]-4-yl]-methyl]-4-[2-(trifluoroacetyl)-1H-pyrrol-1-yl]-1H- …” (J Med Chem, 1993).

A word on the IC50: it is the concentration at which inhibition is half-maximal. In general, ED50 refers to the dose that gives a 50% effect, or the effect in half of the subjects. A higher ED50 goes with weaker potency. As usually defined, the pIC50 is −log10 of the IC50, conventionally taken in molar units. A low value points to a large IC50.

The structures appear in SMILES notation. pIC50: −log10 of the molar value.

`CCCc1nc(-n2cccc2)c(/C=C/C(=O)O)n1Cc1ccc(-c2ccccc2-c2nn[nH]n2)cc1` came in with an IC50 in assay [1] of 4 nM.

The molecule `CCCc1nc(-n2ccc(C(=O)OCC)c2)c(C(=O)O)n1Cc1ccc(-c2ccccc2-c2nn[nH]n2)cc1` gave an IC50 in assay [1] of 22 nM.

As for `CCCc1nc(-n2c(C)ccc2C)c(CO)n1Cc1ccc(-c2ccccc2-c2nn[nH]n2)cc1`, the IC50 in assay [1] was found to be 23.8 nM. In the case of `CCCc1nc(-n2ccc(C(=O)OC)c2C)c(C(=O)OC)n1Cc1ccc(-c2ccccc2-c2nn[nH]n2)cc1`, the IC50 in assay [1] turned out to be 18.8 nM. In the assay with Rattus norvegicus [2], `CCCCc1nc(Cl)c(CO)n1Cc1ccc(-c2ccccc2-c2nnn[nH]2)cc1` [LOSARTAN] displayed an ED50 of 75.9 µg/min/kg. Also, in the assay with Rattus norvegicus [3], the “Change in BP” value was -27. Molecule `CCCc1nc(-n2ccc(C(=O)OC)c2C)c(C(=O)O)n1Cc1ccc(-c2ccccc2-c2nn[nH]n2)cc1` gave an IC50 in assay [1] of 1.37 nM. The same measure, in the same setting: the result for `CCCc1nc(-n2c(C)ccc2C)c(C=O)n1Cc1ccc(-c2ccccc2-c2nn[nH]n2)cc1` reads 13.7 nM; that for `CCCc1nc(-n2cccc2C=O)c(C(=O)O)n1Cc1ccc(-c2ccccc2-c2nn[nH]n2)cc1`, 0.8 nM. Turning to `CCCc1nc(-n2c(C)ccc2CCC)c(C(=O)O)n1Cc1ccc(-c2ccccc2-c2nn[nH]n2)cc1`, the IC50 in assay [1] is recorded as 0.9 nM. In addition, the Change in BP with Rattus norvegicus [3] was -6. On the same counts, the results for `CCCc1nc(-n2cccc2)c(C(=O)OCC)n1Cc1ccc(-c2ccccc2-c2nn[nH]n2)cc1` are 12.2 nM and -22. In turn, `CCCCc1nc(-n2cccc2)c(C(=O)c2ccccc2)n1Cc1ccc(-c2ccccc2-c2nn[nH]n2)cc1` showed an IC50 in assay [1] of 23.3 nM. On the same count and under the same terms, the same measure for `CCCc1nc(-n2c(C)ccc2CCC)c(C(=O)OC)n1Cc1ccc(-c2ccccc2-c2nn[nH]n2)cc1`: 15.1 nM; for `CCCc1nc(-n2cccc2)c(C#N)n1Cc1ccc(-c2ccccc2-c2nn[nH]n2)cc1`: 332 nM; for `CCCc1nc(-n2cccc2C(=O)O)c(C(=O)O)n1Cc1ccc(-c2ccccc2-c2nn[nH]n2)cc1`: 11.2 nM.

In assay [1], `CCCc1nc(-n2ccc(C(=O)O)c2)c(C(=O)O)n1Cc1ccc(-c2ccccc2-c2nn[nH]n2)cc1` showed a concentration for half-maximal inhibition (IC50) of 25.1 nM. Take `CCCc1nc(-n2c(C)ccc2C)c(/C=C/C(=O)O)n1Cc1ccc(-c2ccccc2-c2nn[nH]n2)cc1`: in the assay with Rattus norvegicus [2], the 50% effective dose (ED50) came out at 16.4 µg/min/kg. For the same molecule, in assay [1], the IC50 turned out to be 3.32 nM. In addition, in the assay with Rattus norvegicus [3], the “Change in BP” value is reported as -8. `CCCc1nc(-n2cccc2)c(C(=O)O)n1Cc1ccc(-c2ccccc2-c2nn[nH]n2)cc1` came in with an ED50 in the assay on Rattus norvegicus [2] of 27 µg/min/kg. Further, in assay [1], the negative-log IC50 (pIC50) was 8.77. The “Change in BP” value with Rattus norvegicus [3] is -25. Consider `CCCCc1nc(Cl)c(C(=O)O)n1Cc1ccc(-c2ccccc2-c2nn[nH]n2)cc1` [CARBOXYLIC ACID METABOLITE], for which the ED50 in the assay on Rattus norvegicus [2] came out at 13.6 µg/min/kg. Besides, the “Change in BP” value with Rattus norvegicus [3] was -22.

The molecule `CCCc1nc(-n2c(C)ccc2C)c(C(=O)O)n1Cc1ccc(-c2ccccc2-c2nn[nH]n2)cc1` had an IC50 in assay [1] of 0.82 nM. The “Change in BP” value in the assay with Rattus norvegicus [3] is -26. On the same counts, the results for `CCCCc1nc(-n2cccc2C(=O)C(F)(F)F)c(C(=O)OC)n1Cc1ccc(-c2ccccc2-c2nn[nH]n2)cc1` are 3.57 nM and -19.

In the case of `CCCc1nc(-n2cccc2C(=O)C(F)(F)F)c(C#N)n1Cc1ccc(-c2ccccc2-c2nn[nH]n2)cc1`, in assay [1], the IC50 came out at 171 nM. `Cc1ccc(C)n1-c1nc(C2CC2)n(Cc2ccc(-c3ccccc3-c3nn[nH]n3)cc2)c1C(=O)O` returned an IC50 in assay [1] of 2.81 nM. Further, the “Change in BP” value in the assay with Rattus norvegicus [3] is recorded as -11.

Molecule `CCCc1nc(-n2c(Cl)ccc2Cl)c(C(=O)OCC)n1Cc1ccc(-c2ccccc2-c2nn[nH]n2)cc1` yielded an IC50 in assay [1] of 3.93 nM.

As to `CCCc1nc(-n2cccc2)c(/C=C(\C)C(=O)O)n1Cc1ccc(-c2ccccc2-c2nn[nH]n2)cc1`, the IC50 in assay [1] is recorded as 2.5 nM. In assay [1], `CCCc1nc(-n2c(C)ccc2C)c(/C=C/C(=O)OC)n1Cc1ccc(-c2ccccc2-c2nn[nH]n2)cc1` had an IC50 of 21.6 nM. `CCCCc1nc(-n2cccc2)c(C#N)n1Cc1ccc(-c2ccccc2-c2nn[nH]n2)cc1`: the IC50 in assay [1] is 209 nM.

With `CCCc1nc(-n2cccc2)c(/C=C(\C)C(=O)OCC)n1Cc1ccc(-c2ccccc2-c2nn[nH]n2)cc1`, the IC50 in assay [1] is reported as 2.8 nM. Also, in the assay on Rattus norvegicus [3], the “Change in BP” value is listed as -12. For `CCCc1nc(-n2cccc2C(O)C(F)(F)F)c(C#N)n1Cc1ccc(-c2ccccc2-c2nn[nH]n2)cc1` (stereo not given), in assay [1], the IC50 amounted to 233 nM. Molecule `CCCc1nc(C(F)(F)C(F)(F)F)c(C(=O)O)n1Cc1ccc(-c2ccccc2-c2nn[nH]n2)cc1` showed an IC50 in assay [4] of 3.4 nM. With `CCCc1nc(-n2cccc2C(=O)C(F)(F)F)c(C(=O)O)n1Cc1ccc(-c2ccccc2-c2nn[nH]n2)cc1`, the ED50 in the assay with Rattus norvegicus [2] was 6.23 µg/min/kg. In addition, in assay [1], the IC50 is listed as 0.58 nM. Also, the “Change in BP” value in the assay on Rattus norvegicus [3] is -29. In assay [1], `CCCc1nc(-n2c(C)ccc2C)c(C#N)n1Cc1ccc(-c2ccccc2-c2nn[nH]n2)cc1` had an IC50 of 188 nM.

In assay [1], `CCCc1nc(-n2cccc2C(=O)OC)c(C#N)n1Cc1ccc(-c2ccccc2-c2nn[nH]n2)cc1` gave an IC50 of 53.3 nM. On the same count and under the same terms, the same measure for `CCCc1nc(-n2cccc2)cn1Cc1ccc(-c2ccccc2-c2nn[nH]n2)cc1`: 5.6 nM. Consider `CCCCc1nc(-n2cccc2)c(C(=O)O)n1Cc1ccc(-c2ccccc2-c2nn[nH]n2)cc1`, for which the ED50 with Rattus norvegicus [2] is 38 µg/min/kg. The molecule also had an IC50 in assay [1] of 1.57 nM. Further, in the assay with Rattus norvegicus [3], the “Change in BP” value is reported as -27.

For `COC(=O)c1c(-n2c(C)ccc2C)nc(C2CC2)n1Cc1ccc(-c2ccccc2-c2nn[nH]n2)cc1`, the IC50 in assay [1] amounted to 65.5 nM. On the same count and under the same terms, the result for `CCCc1nc(-n2cccc2C(=O)O)c(C(N)=O)n1Cc1ccc(-c2ccccc2-c2nn[nH]n2)cc1` reads 8.76 nM. Consider `CCCc1nc(-n2c(C)ccc2C)c(C(=O)OC)n1Cc1ccc(-c2ccccc2-c2nn[nH]n2)cc1`, for which the IC50 in assay [1] amounted to 20.9 nM. In the assay with Rattus norvegicus [3], the “Change in BP” value is -8. `CCCc1nc(-n2ccc(C(=O)OCC)c2)c(C(=O)OC)n1Cc1ccc(-c2ccccc2-c2nn[nH]n2)cc1` gave an IC50 in assay [1] of 158 nM. On the same count and under the same terms, the same measure for `CCCc1nc(-n2cccc2C(O)C(F)(F)F)c(C(=O)O)n1Cc1ccc(-c2ccccc2-c2nn[nH]n2)cc1` (stereo not given): 1.04 nM. For the molecule `CCCc1nc(-n2c(Cl)ccc2Cl)c(C(=O)O)n1Cc1ccc(-c2ccccc2-c2nn[nH]n2)cc1`, the pIC50 in assay [1] was 9.85. In turn, `CCCCc1nc(-n2cccc2C(=O)C(F)(F)F)c(C(=O)O)n1Cc1ccc(-c2ccccc2-c2nn[nH]n2)cc1` registered an IC50 in assay [1] of 2.37 nM. For the same molecule, the “Change in BP” value in the assay with Rattus norvegicus [3] is -16. Regarding `CCCc1nc(-n2cccc2C(=O)O)c(C#N)n1Cc1ccc(-c2ccccc2-c2nn[nH]n2)cc1`, in assay [1], the concentration for half-maximal inhibition (IC50) came out at 103 nM.

In assay [1], `CCCCc1nc(-n2cccc2)cn1Cc1ccc(-c2ccccc2-c2nn[nH]n2)cc1` showed an IC50 of 27 nM. On to `CCCc1nc(-n2cccc2C(=O)C(F)(F)F)c(C(=O)OC)n1Cc1ccc(-c2ccccc2-c2nn[nH]n2)cc1`, for which, in the assay on Rattus norvegicus [2], the ED50 worked out at 36 µg/min/kg. Further, in assay [1], the IC50 is recorded as 3.64 nM. Also, in the assay with Rattus norvegicus [3], the “Change in BP” value is -28.

Consider `CCCc1nc(-n2ccc(C(=O)O)c2C)c(C(=O)O)n1Cc1ccc(-c2ccccc2-c2nn[nH]n2)cc1`, for which, in assay [1], the IC50 was found to be 11 nM.
